Test results from ChEMBL document CHEMBL1159047, “Synthesis and biological evaluation of antitumour-active betulin derivatives” (Bioorg Med Chem, 2010).
Activity calls are given as the source filed them. The calls are words filed in the database; no cut-off is given here.

What was measured:
A-431 = test: Cytotoxicity against human A431 cells after 96 hrs by SRB assay; assay type: functional, cell-based; conditions: A-431, 96 h
Outline: (§1)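 Monolayer cells grown in RPMI 1640 with 10% heat-inactivated FBS and penicillin/streptomycin at 37 °C, 5% CO2. Cells were seeded and, after 24 h, exposed to serial dilutions (0–30 µM; DMSO or DMF ≤0.5% final) for 96 h. They were then fixed with 10% TCA at 4 °C, stained with 0.4% SRB and dissolved in 10 mM Tris, with absorbance read at 570 nm. IC50 comes from semi-log dose–response curves of survival versus untreated controls, from ≥3 independent experiments.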

A549 [1] = test: Cytotoxicity against human A549 cells after 96 hrs by SRB assay; assay type: functional, cell-based; conditions: A549, 96 h; outline: as §1
A2780 [2] = test: Cytotoxicity against human A2780 cells after 96 hrs by SRB assay; assay type: functional, cell-based; conditions: A2780, 96 h; outline: as §1
HCT-8 = test: Cytotoxicity against human HCT8 cells after 96 hrs by SRB assay; assay type: functional, cell-based; conditions: HCT-8, 96 h; outline: as §1
HCT-116 = test: Cytotoxicity against human HCT116 cells after 96 hrs by SRB assay; assay type: functional, cell-based; conditions: HCT-116, 96 h; outline: as §1
HT-29 [3] = test: Cytotoxicity against human HT-29 cells after 96 hrs by SRB assay; assay type: functional, cell-based; conditions: HT-29, 96 h; outline: as §1
SW-1736 [4] = test: Cytotoxicity against human SW1736 cells after 96 hrs by SRB assay; assay type: functional, cell-based; conditions: SW-1736, 96 h; outline: as §1
MCF7 = test: Cytotoxicity against human MCF7 cells after 96 hrs by SRB assay; assay type: functional, cell-based; conditions: MCF7, 96 h; outline: as §1
518A2 = test: Growth inhibition of human 518A2 cells at 30 uM after 96 hrs by SRB assay; assay type: functional, cell-based
Outline: (§2)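 Same SRB set-up: RPMI 1640 with 10% FBS at 37 °C, 5% CO2, and a 96 h exposure starting 24 h after seeding (DMSO or DMF ≤0.5% final). Percent viable cells relative to untreated controls is read at 30 µM, the top concentration of the 0–30 µM dilution series. Cells were fixed with TCA, stained with SRB and read at 570 nm; ≥3 independent experiments.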

FaDu [5] = test: Growth inhibition of human FADU cells at 30 uM after 96 hrs by SRB assay; assay type: functional, cell-based; outline: as §2
DLD-1 [6] = test: Growth inhibition of human DLD1 cells at 30 uM after 96 hrs by SRB assay; assay type: functional, cell-based; outline: as §2
SW480 [7] = test: Growth inhibition of human SW480 cells at 30 uM after 96 hrs by SRB assay; assay type: functional, cell-based; outline: as §2
8505C [8] = test: Growth inhibition of human 8505C cells at 30 uM after 96 hrs by SRB assay; assay type: functional, cell-based; outline: as §2
Homo sapiens = species: Homo sapiens; test: Growth inhibition of human Liposarcoma cells at 30 uM after 96 hrs by SRB assay; assay type: functional; outline: as §2
[9] = Cytotoxicity against human 518A2 cells after 96 hrs by SRB assay; assay type: functional, cell-based; conditions: 518A2, 96 h; outline: as §1
[10] = Cytotoxicity against human A253 cells after 96 hrs by SRB assay; assay type: functional, cell-based; conditions: A253, 96 h; outline: as §1
FaDu [11] = test: Cytotoxicity against human FADU cells after 96 hrs by SRB assay; assay type: functional, cell-based; outline: as §1
DLD-1 [12] = test: Cytotoxicity against human DLD1 cells after 96 hrs by SRB assay; assay type: functional, cell-based; conditions: DLD-1, 96 h; outline: as §1
SW480 [13] = test: Cytotoxicity against human SW480 cells after 96 hrs by SRB assay; assay type: functional, cell-based; conditions: SW480, 96 h; outline: as §1
8505C [14] = test: Cytotoxicity against human 8505C cells after 96 hrs by SRB assay; assay type: functional, cell-based; outline: as §1
[15] = Cytotoxicity against human Liposarcoma cells after 96 hrs by SRB assay; assay type: functional, cell-based; outline: as §1
A549 [16] = test: Growth inhibition of human A549 cells at 30 uM after 96 hrs by SRB assay; assay type: functional, cell-based; outline: as §2
A2780 [17] = test: Growth inhibition of human A2780 cells at 30 uM after 96 hrs by SRB assay; assay type: functional, cell-based; outline: as §2
SW-1736 [18] = test: Growth inhibition of human SW1736 cells at 30 uM after 96 hrs by SRB assay; assay type: functional, cell-based; outline: as §2
HT-29 [19] = test: Growth inhibition of human HT-29 cells at 30 uM after 96 hrs by SRB assay; assay type: functional, cell-based; outline: as §2

Row | SMILES | IC50 (A-431) | IC50 (A549 [1]) | IC50 (A2780 [2]) | IC50 (HCT-8) | IC50 (HCT-116) | IC50 (HT-29 [3]) | IC50 (SW-1736 [4]) | IC50 (MCF7) | IC50 [9] | IC50 [10] | IC50 (FaDu [11]) | IC50 (DLD-1 [12]) | IC50 (SW480 [13]) | IC50 (8505C [14]) | IC50 [15] | also measured
1 | C=C(C)[C@@H]1CC[C@]2([C@H](O)CC(=O)OCC)CC[C@]3(C)[C@H](CC[C@@H]4[C@@]5(C)CC[C@H](OC(C)=O)C(C)(C)[C@@H]5CC[C@]43C)[C@@H]12 | 18.7 µM | 28.2 µM | 21 µM | 16.5 µM | 13 µM | 21.8 µM | 23.5 µM | 27.3 µM | – | – | – | – | – | – | – | growth inhibition (GI) (518A2): inactive; growth inhibition (GI) (FaDu [5]): inactive; growth inhibition (GI) (DLD-1 [6]): inactive; growth inhibition (GI) (SW480 [7]): inactive; growth inhibition (GI) (8505C [8]): inactive; growth inhibition (GI) (Homo sapiens): inactive
2 | C=C(C)[C@@H]1CC[C@]2(C(=O)[C@H]3CCOC3=O)CC[C@]3(C)[C@H](CC[C@@H]4[C@@]5(C)CC[C@H](OC(C)=O)C(C)(C)[C@@H]5CC[C@]43C)[C@@H]12 (mixture of isomers) | 7.3 µM | 5.5 µM | 6.4 µM | 7.8 µM | 6.2 µM | 14.8 µM | 6.2 µM | 7.7 µM | 9.5 µM | 7 µM | 5.8 µM | 9.5 µM | 9.6 µM | 9.2 µM | 10 µM | –
3 | C=C(C)[C@@H]1CC[C@]2([C@H](O)[C@H]3C=CC(=O)O3)CC[C@]3(C)[C@H](CC[C@@H]4[C@@]5(C)CC[C@H](OC(C)=O)C(C)(C)[C@@H]5CC[C@]43C)[C@@H]12 | 8.9 µM | 17 µM | 8.8 µM | 14.7 µM | 8.5 µM | 29.9 µM | 14.7 µM | 12.5 µM | 16.5 µM | 15.7 µM | 12.3 µM | 16.3 µM | 12.8 µM | 17 µM | 15.9 µM | –
4 | C=C(C)[C@@H]1CC[C@]2([C@H]3CO3)CC[C@]3(C)[C@H](CC[C@@H]4[C@@]5(C)CC[C@H](O)C(C)(C)[C@@H]5CC[C@]43C)[C@@H]12 | 23.5 µM | – | – | 24.6 µM | 20.3 µM | 18.2 µM | – | 28.6 µM | – | 20.1 µM | – | – | 16.8 µM | 24.3 µM | 24.7 µM | growth inhibition (GI) (518A2): inactive; growth inhibition (GI) (FaDu [5]): inactive; growth inhibition (GI) (A549 [16]): inactive; growth inhibition (GI) (A2780 [17]): inactive; growth inhibition (GI) (DLD-1 [6]): inactive; growth inhibition (GI) (SW-1736 [18]): inactive
5 | C=C(C)[C@@H]1CC[C@]2([C@H](O)[C@H]3CCOC3=O)CC[C@]3(C)[C@H](CC[C@@H]4[C@@]5(C)CC[C@H](OC(C)=O)C(C)(C)[C@@H]5CC[C@]43C)[C@@H]12 | 11.7 µM | 21.1 µM | 12.4 µM | 8.3 µM | 10.7 µM | – | 18.5 µM | 11.7 µM | 17.9 µM | 16.8 µM | 17.5 µM | 17.4 µM | 16.4 µM | 22.2 µM | 17.4 µM | growth inhibition (GI) (HT-29 [19]): inactive
6 | C=C(C)[C@@H]1CC[C@]2([C@@H]3CO3)CC[C@]3(C)[C@H](CC[C@@H]4[C@@]5(C)CC[C@H](O)C(C)(C)[C@@H]5CC[C@]43C)[C@@H]12 | 20.1 µM | – | 28.2 µM | 20.6 µM | 19.9 µM | 15.4 µM | – | 23.6 µM | 26.8 µM | 18.8 µM | – | – | 16.2 µM | 22.3 µM | 22.4 µM | growth inhibition (GI) (FaDu [5]): inactive; growth inhibition (GI) (A549 [16]): inactive; growth inhibition (GI) (DLD-1 [6]): inactive; growth inhibition (GI) (SW-1736 [18]): inactive
7 | C=C(C)[C@@H]1CC[C@]2(C(=O)CC(=O)OCC)CC[C@]3(C)[C@H](CC[C@@H]4[C@@]5(C)CC[C@H](OC)C(C)(C)[C@@H]5CC[C@]43C)[C@@H]12 | 3.9 µM | 5.3 µM | 4.3 µM | 4.1 µM | 3.6 µM | 4.1 µM | 7.2 µM | 4.7 µM | 6.3 µM | 7.4 µM | 6.5 µM | 7.9 µM | 5.9 µM | 7.9 µM | 6.4 µM | –
8 | C=C(C)[C@@H]1CC[C@]2(C(=O)O)CC[C@]3(C)[C@H](CC[C@@H]4[C@@]5(C)CC[C@H](O)C(C)(C)[C@@H]5CC[C@]43C)[C@@H]12 [BETULINIC ACID] | – | – | – | – | – | – | – | – | – | – | – | – | – | – | 9.7 µM | –
9 | C=C(C)[C@@H]1CC[C@]2(C(=O)CC(=O)OCC)CC[C@]3(C)[C@H](CC[C@@H]4[C@@]5(C)CC[C@H](OC(C)=O)C(C)(C)[C@@H]5CC[C@]43C)[C@@H]12 | 2.6 µM | 2.2 µM | 1.8 µM | 3 µM | 2.4 µM | 12 µM | 2.3 µM | 6.8 µM | 2.5 µM | 2.2 µM | 3 µM | 3.9 µM | 2.2 µM | 2.3 µM | 2.2 µM | –
10 | C=C(C)[C@@H]1CC[C@]2([C@@H]3O[C@H]3C(=O)N(CC)CC)CC[C@]3(C)[C@H](CC[C@@H]4[C@@]5(C)CC[C@H](OC(C)=O)C(C)(C)[C@@H]5CC[C@]43C)[C@@H]12 | 4.3 µM | 5.6 µM | 4.7 µM | 2.7 µM | 2.3 µM | 9.6 µM | 2.7 µM | 4.6 µM | 7 µM | 3.5 µM | 5.9 µM | 7.9 µM | 6 µM | 8.3 µM | 7.7 µM | –
11 | CCOC(=O)CC(=O)C[C@H]1O[C@@H]2[C@@H]3[C@H]4CC[C@@H]5[C@@]6(C)CC[C@H](OC(C)=O)C(C)(C)[C@@H]6CC[C@@]5(C)[C@]4(C)CC[C@@]31CCC2(C)C | 9.8 µM | 5.2 µM | 4.7 µM | 6.1 µM | 7 µM | 13.2 µM | 11.3 µM | 9.2 µM | 10.4 µM | 10.9 µM | 7 µM | 7.2 µM | 5.8 µM | 8.9 µM | 10.5 µM | –
12 | CCOC(=O)C[C@H]1O[C@@H]2[C@@H]3[C@H]4CC[C@@H]5[C@@]6(C)CC[C@H](OC(C)=O)C(C)(C)[C@@H]6CC[C@@]5(C)[C@]4(C)CC[C@@]31CCC2(C)C | 22.6 µM | 21.9 µM | 11.9 µM | 12 µM | 9.3 µM | 16.7 µM | 25.9 µM | 27.1 µM | – | 25.1 µM | 24.7 µM | – | 17.3 µM | – | – | growth inhibition (GI) (518A2): inactive; growth inhibition (GI) (DLD-1 [6]): inactive; growth inhibition (GI) (8505C [8]): inactive; growth inhibition (GI) (Homo sapiens): inactive
13 | C=C(C)[C@@H]1CC[C@]2([C@H](O)CC(=O)CC(=O)OCC)CC[C@]3(C)[C@H](CC[C@@H]4[C@@]5(C)CC[C@H](OC(C)=O)C(C)(C)[C@@H]5CC[C@]43C)[C@@H]12 | 16.1 µM | 16.8 µM | 9.1 µM | 11.3 µM | 13 µM | 18.5 µM | 10.6 µM | 13.9 µM | 11.6 µM | 10 µM | 10.5 µM | 9.3 µM | 13 µM | 9.6 µM | 9 µM | –
14 | C=C(C)[C@@H]1CC[C@]2([C@H](O)CC(=O)CC(=O)OCC)CC[C@]3(C)[C@H](CC[C@@H]4[C@@]5(C)CC[C@H](OC)C(C)(C)[C@@H]5CC[C@]43C)[C@@H]12 | 20.7 µM | 14.6 µM | 12.1 µM | 12.5 µM | 14.6 µM | 16.8 µM | 13.8 µM | 20.7 µM | 19.4 µM | 17 µM | 16.2 µM | 14 µM | 15.3 µM | 17.6 µM | 17.8 µM | –
